Rows were chosen to be rich in hits. Some 0.96% of all compounds tested hit in one or more screens of this group.
CIT2 TOR yeast = modulators of TOR pathway CIT2-GFP in S. cerevisiae; 320,000 compounds, 0.065% hits; GFP response vs DMSO, % at 10 µM; S. cerevisiae CIT2-GFP strain, flow cytometry, 3 h; 100 means same as DMSO wells; AID 2029;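 active = GFP response relative to DMSO above a set limit, near the screen mean plus 3 SD, cut at about 150% in these data; inconclusive = Fewer than 70 cells measured for a yeast strain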;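 also: ratio of well median GFP fluorescence to mean of DMSO wells on the plate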
MEP2-GFP yeast = yeast TOR pathway MEP2-GFP modulation; S. cerevisiae MEP2-GFP strain, flow cytometry GFP, 3 h; 100% = DMSO control level; GFP response vs DMSO, % at 10 µM; 330,000 compounds, 0.51% hits;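 active = GFP response versus DMSO above a set limit, roughly screen mean plus 3 SD, cut at about 180% in these data; inconclusive = fewer than 70 cells counted for a yeast strain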;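 also: median GFP fluorescence of the barcode-gated MEP2-GFP cells per well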
LAP4-GFP MLPCN = modulators of TOR pathway LAP4-GFP in S. cerevisiae; AID 2023; 320,000 compounds, 0.34% hits; GFP response vs DMSO, % at 10 µM; S. cerevisiae LAP4-GFP multiplex, flow cytometry GFP, 3 h; median GFP as percent of DMSO wells;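 active = GFP response vs DMSO above a set limit, about the screen mean plus 3 SD, cut at about 150% in these data; inconclusive = under 70 cell events counted for the yeast strain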
RPL19A-GFP yeast = yeast TOR pathway RPL19A-GFP modulation. S. cerevisiae RPL19A-GFP strain, flow cytometry, 3 h; active compounds read low. percent response vs DMSO, % at 10 µM. 330,000 compounds, 0.3% hits;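 active = percent response vs DMSO below 50%; inconclusive = fewer than 70 events counted for the yeast strain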;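 also: median channel GFP fluorescence of the barcoded RPL19A-GFP strain; ratio of sample median GFP to plate DMSO average so 100% = DMSO; lower means less RPL19A-GFP as with rapamycin TOR inhibition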
AGP1-GFP MLPCN = alters AGP1-GFP fluorescence in TOR pathway yeast screen; S. cerevisiae AGP1-GFP multiplex flow cytometry, 3 h; GFP as percent of DMSO wells; GFP response vs DMSO, % at 10 µM; 320,000 compounds, 0.02% hits; AID 2066;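 active = GFP response relative to DMSO above a set limit, near screen average plus 3 SD, cut at about 150% in these data; inconclusive = fewer than 70 cells counted for the yeast strain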;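 also: median GFP channel fluorescence of the gated AGP1 strain per well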
T cell modulator = T cell immune modulation candidate; 2C CD8+ T cell-vesicle binding, flow cytometry; active compounds read low; response (vesicle binding), % at 7 µM; 330,000 compounds, 0.068% hits;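 active = response, share of CD8 T cells binding vesicles, and their 90th percentile fluorescence all below set limits, cut at about 80% in these data, passing the limit was not always enough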;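 also: values below 100% mean blocked vesicle binding to the CD8+ T cells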
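Incubation: binding step 1.5 h, 37 °C, antibody labelling 20 min, ice; system: murine 2C transgenic CD8+ T lymphocytes; technique: cytometric PE anti-B7-1 and Alexa647 anti-CD8 signals after 1% paraformaldehyde fixation; also added: QL9-charged Drosophila Ld/ICAM-1/B7-1 vesicles; control set: naked versus QL9-loaded vesicles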
Starred values were filed as active, the others as inactive; i = inactive; ? = inconclusive; . = no result shown; [ ] = another dose, or the depositor's remark.

SMILES	CIT2 TOR yeast	MEP2-GFP yeast	LAP4-GFP MLPCN	RPL19A-GFP yeast	AGP1-GFP MLPCN	T cell modulator
O=C(c1ccc([N+](=O)[O-])o1)N1CCN(c2nc3c(Cl)cccc3s2)CC1	95	95	128	95	102	261
C=CCN(c1nc(C)c(Br)c(OC)n1)S(=O)(=O)c1ccc(C)cc1	99	108	97	102	98	167
O=C(NCc1n[nH]c(=S)n1-c1cccc(C(F)(F)F)c1)c1ccc(S(=O)(=O)N2CCCC2)cc1	97	101	86	101	97	170
CN(C(=O)COC(=O)c1cccc(NS(=O)(=O)c2ccc(F)c(F)c2)c1)C1CCS(=O)(=O)C1 (configuration not stated)	94	86	94	94	87	19*
CCc1cccc(C)c1NC(=O)CSc1nnc(C)o1	100	103	106	104	113	467
CCC(C)Nc1nc(N)c([N+](=O)[O-])c(Nc2cc(OC)ccc2OC)n1 (configuration not stated)	.	265*[may fluoresce violet]	.	77	.	593
O=C(c1ccc([N+](=O)[O-])o1)N1CCN(c2nc3ccc(F)cc3s2)CC1	78	96	163*	93	90	403
Cc1ccc(NC(=O)c2c(C(F)(F)F)nn(C)c2Cl)cc1C	97	102	104	105	104	918
CC(C)(C)OC(=O)NCCCC1=CC2=CC(=O)C(C)(OC(=O)c3ccc(Cl)nc3)C(=O)C2=CO1 (configuration not stated)	80	86	102	97	83	324
Cc1cc2c(cc1S(=O)(=O)NCc1ccccc1)NC(=O)CO2	98	103	96	98	103	395
Cc1c(Br)c(O)c(Br)c2sc(=O)oc12	76	100	177*	48*	57	413
CC(C)n1c(SCC(=O)N2CCCCC2)nc2c1c(=O)n(C)c(=O)n2C	?	305*[may fluoresce violet]	87	54	21	185
CC(C)n1c(SCC(=O)NC2CC2)nnc1C1CC1	114	102	108	108	105	128
CC(=O)c1ccc(CCCCCCCCCC(=O)O)s1	92	99	153*	96	100	394
COC(=O)c1c(C(=O)OC)c(-c2ccccc2)n2c1CS(=O)C2 (configuration not stated)	?	355*[may fluoresce violet]	100	41*[may fluoresce violet]	?	361
CCOc1cc2c(cc1/C=C/C(=O)O)OC(C)C2 (configuration not stated)	?	607*[may fluoresce violet]	90	51	27	548
CC(NC(=O)c1cc2c(=O)n3ccccc3nc2n(CC2CCCO2)c1=N)c1ccccc1 (configuration not stated)	?	207*[may fluoresce violet]	57	29*[may fluoresce violet]	?	258
Cc1ccc(NC(=O)C2C3C=CC4(O3)C2C(=O)N(CCN2CCOCC2)C4C(=O)NC2CCCCC2)cc1C (configuration not stated)	99	100	98	105	106	234
CCCCc1nc(SCC(=O)Nc2cccc(Cl)c2)n[nH]1	97	97	109	99	100	327
CC(/C=C/c1ccc(C)o1)=C\C(=O)O	108	106	111	107	107	66*
COc1ccc(C2=CC3=C(Br)C(=O)C(C)(OC(=O)c4ccc(Cl)nc4)C(=O)C3=CO2)cc1 (configuration not stated)	?	84	59	21*[may fluoresce violet]	6	436
C/C=C/C1=CC(=O)C[C@H](c2ccc(Cl)cc2)C1	101	100	112	102	102	433
CC(=O)Nc1ccc(S(=O)(=O)Nc2ccc3[nH]c(=O)[nH]c3c2)cc1	?	653*[may fluoresce violet]	107	44*[may fluoresce violet]	22	524
O=C1c2ccccc2C2=Nc3ccccc3SC(c3cccc(F)c3)C12 (configuration not stated)	101	180*	119	103	94	315
CC(C)c1ccc(N2C(=O)CC(Sc3ncn[nH]3)C2=O)cc1 (configuration not stated)	99	76	.	98	82	277
COc1ccccc1C(=O)NCCC(=O)N1CCN(c2cccc(C(F)(F)F)c2)CC1	105	99	105	99	102	403
COc1ccc(N(CC(=O)N2CCCCCC2)S(=O)(=O)c2ccc(OC)c(OC)c2)cc1	106	98	90	103	102	242
Cn1nc(C(F)(F)F)c(C(=O)Nc2ccc(Cl)cc2)c1Cl	?	353*[may fluoresce violet]	72	23*[may fluoresce violet]	18	315

Screening results as filed in PubChem BioAssay.
